Legend:
Assay type in all cases: functional, cell-based
[1] = Cytotoxicity against human HL60/TX1000 cells after 72 hrs by MTT assay; details: HL60/TX1000, 72 h
In short: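 HL-60/TX1000 cells (Taxol-resistant HL-60 subline selected by stepwise Taxol exposure; overexpress MDR1/P-glycoprotein) grown in RPMI1640 with 10% FC plus penicillin/streptomycin, split every third day, set to 2 · 10⁵ cells/mL the day before the experiment, and used in exponential growth. Compounds were diluted into medium from 1 mM DMSO stock and tested at various concentrations for 72 h. IC50 was read by […] tetrazolium assay.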

[2] = tested on: P388; assay: Cytotoxicity against mouse P388 cells after 72 hrs […]; details: P388, 72 h
[3] = tested on: HL-60; assay: Cytotoxicity against human HL60 cells after 72 hrs […]; details: HL-60, 72 h
[4] = Cytotoxicity against human MESSA cells after 72 hrs […]; details: MES-SA
[5] = Cytotoxicity against human MDA435 cells after 72 hrs […]; details: MDA-MB-435, 72 h
[6] = tested on: DU-145; assay: Cytotoxicity against human DU145 cells after 72 hrs […]; details: DU-145, 72 h
[7] = Cytotoxicity against human MESSA/DX5 cells after 72 hrs […]; details: MES-SA/Dx5, 72 h

**Q.** With NC(=O)c1ccc(NC(=O)C(=O)c2cn(Cc3ccc(Cl)cc3)c3ccccc23)nc1 as the compound, how does the IC50 [1] read?
**A.** 50 nM

**Q.** For Cc1cnc(NC(=O)C(=O)c2cn(Cc3ccc(Cl)cc3)c3ccccc23)s1, which IC50 [1] is on record?
**A.** 50 nM

**Q.** Which IC50 [2] does the source give for CC(=O)O[C@H]1C(=O)[C@@]2(C)[C@H]([C@H](OC(=O)c3ccccc3)[C@]3(O)C[C@H](OC(=O)[C@H](O)[C@@H](NC(=O)c4ccccc4)c4ccccc4)C(C)=C1C3(C)C)[C@]1(OC(C)=O)CO[C@@H]1C[C@@H]2O [PACLITAXEL] here?
**A.** 10 nM

**Q.** With O=C(Nn1cnnc1)C(=O)c1cn(Cc2ccc(Cl)cc2)c2ccccc12 as the compound, how does the IC50 [1] read?
**A.** > 10000 nM

**Q.** For Cc1ccc2cc(NC(=O)C(=O)c3cn(Cc4ccc(Cl)cc4)c4ccccc34)ccc2n1, which IC50 [1] is on record?
**A.** 500 nM

**Q.** With O=C(Nc1ccno1)C(=O)c1cn(Cc2ccc(Cl)cc2)c2ccccc12 as the compound, how does the IC50 [1] read?
**A.** 50 nM

**Q.** For Cc1cc(NC(=O)C(=O)c2cn(Cc3ccc(Cl)cc3)c3ccccc23)on1, which IC50 [1] is on record?
**A.** 50 nM

**Q.** Which IC50 [1] does the source give for O=C(Nc1ccc2ncccc2c1)C(=O)c1cn(Cc2ccc(Cl)cc2)c2ccccc12 here?
**A.** 50 nM

**Q.** With Cc1cc(NC(=O)C(=O)c2cn(Cc3ccc(Cl)cc3)c3ccccc23)no1 as the compound, how does the IC50 [1] read?
**A.** 50 nM

**Q.** With O=C(Nc1nncs1)C(=O)c1cn(Cc2ccc(Cl)cc2)c2ccccc12 as the compound, how does the IC50 [1] read?
**A.** 100 nM

**Q.** With Cc1cc(NC(=O)C(=O)c2cc(Cc3ccc(C#N)cc3)n3ccccc23)sn1 [ROSABULIN] as the compound, how does the IC50 [2] read?
**A.** 10 nM

**Q.** What about the IC50 [1] of the same compound?
**A.** 20 nM

**Q.** What about the IC50 [3] of the same compound?
**A.** 50 nM

**Q.** And the IC50 [4]?
**A.** 10 nM

**Q.** And the IC50 [5]?
**A.** 50 nM

**Q.** And the IC50 [6]?
**A.** 50 nM

**Q.** What about the IC50 [7] of the same compound?
**A.** 50 nM

**Q.** With O=C(Nc1noc2ccccc12)C(=O)c1cn(Cc2ccc(Cl)cc2)c2ccccc12 as the compound, how does the IC50 [1] read?
**A.** > 10000 nM

**Q.** For Cc1nsc(NC(=O)C(=O)c2cn(Cc3ccc(Cl)cc3)c3ccccc23)c1Cl, which IC50 [1] is on record?
**A.** 5000 nM

**Q.** With O=C(Nc1ccncc1)C(=O)c1cn(Cc2ccc(Cl)cc2)c2ccccc12 [INDIBULIN] as the compound, how does the IC50 [1] read?
**A.** 50 nM

**Q.** For Cc1cc(NC(=O)C(=O)c2cn(Cc3ccc(Cl)cc3)c3ccccc23)sn1, which IC50 [1] is on record?
**A.** 10 nM

**Q.** For O=C(Nc1cccnc1)C(=O)c1cn(Cc2ccc(Cl)cc2)c2ccccc12, which IC50 [1] is on record?
**A.** 6000 nM

**Q.** With O=C(Nc1ccccn1)C(=O)c1cn(Cc2ccc(Cl)cc2)c2ccccc12 as the compound, how does the IC50 [1] read?
**A.** > 10000 nM

**Q.** Which IC50 [1] does the source give for Cc1cc(NC(=O)C(=O)c2cc(Cc3ccc(Cl)cc3)n3ccccc23)sn1 here?
**A.** 60 nM

**Q.** Which IC50 [1] does the source give for O=C(Nc1ccon1)C(=O)c1cn(Cc2ccc(Cl)cc2)c2ccccc12 here?
**A.** 50 nM

**Q.** Which IC50 [1] does the source give for C[n+]1ccc(NC(=O)C(=O)c2cn(Cc3ccc(Cl)cc3)c3ccccc23)cc1 here?
**A.** > 10000 nM

**Q.** Which IC50 [1] does the source give for O=C(Nc1cccc2cccnc12)C(=O)c1cn(Cc2ccc(Cl)cc2)c2ccccc12 here?
**A.** > 10000 nM

**Q.** Which IC50 [1] does the source give for CSc1nnc(NC(=O)C(=O)c2cn(Cc3ccc(Cl)cc3)c3ccccc23)s1 here?
**A.** 1000 nM

**Q.** For CC(C)(C)c1csc(NC(=O)C(=O)c2cn(Cc3ccc(Cl)cc3)c3ccccc23)n1, which IC50 [1] is on record?
**A.** 5000 nM

From ChEMBL document CHEMBL1144012, “Indole- and indolizine-glyoxylamides displaying cytotoxicity against multidrug resistant cancer cell lines” (Bioorg Med Chem Lett, 2008)
